Common to all, as to format: functional, cell-based
One assay has as its system Prostatic carcinoma cell. The assay is described as follows: Cytotoxicity against human prostate cancer cells.
The test system of assay [1] is LNCaP C4-2. The assay is described as follows: Growth inhibition of human C4-2 cells after 48 hrs by MTT assay. As to conditions: LNCaP C4-2, 48 h.
The subject of the next assay is CWR22R. As to the kind of experiment: Growth inhibition of human 22Rv1 cells after 48 hrs by MTT assay. Particulars: 22Rv1, 48 h.
A further assay deals with PC-3. The assay is described as follows: Growth inhibition of human PC3 cells after 48 hrs by MTT assay. As to conditions: PC-3, 48 h.
The next assay has as its system BXPC-3. The assay is described as follows: Growth inhibition of human BxPC3 cells after 48 hrs by MTT assay. As to conditions: BXPC-3, 48 h.
A further assay deals with MDA-MB-231. The assay is described as follows: Growth inhibition of human MDA-MB-231 cells after 48 hrs by MTT assay. Particulars: MDA-MB-231, 48 h.
The subject of a further assay is HEK293. As to the kind of experiment: Growth inhibition of HEK293 cells after 48 hrs by MTT assay. As to conditions: Homo sapiens, HEK293, 48 h.
The next assay has as its system NCI-H460. As to the kind of experiment: Antiproliferative activity against human NCI-H460 cells.
Assay [2] relates to LNCaP C4-2. As to the kind of experiment: Induction of apoptosis in human C4-2 cells assessed as DNA fragmentation by measuring DNA ladder formation at 10 uM after 48 hrs by agarose gel electrophoresis method.
Assay [3] has as its system LNCaP C4-2. The assay is described as follows: Induction of apoptosis in human C4-2 cells assessed as PARP cleavage at 2.5 uM after 48 hrs by Western blot analysis.
The subject of assay [4] is LNCaP C4-2. As to the kind of experiment: Induction of ROS generation in human C4-2 cells at 10 uM after 48 hrs by H2-DCF-DA staining based inverted fluorescent microscopic method. An outline of the steps:
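C4-2 cells left untreated or exposed 48 h to compound at 10 μM. H2O2 (10 μM) was the positive control. Intracellular ROS was stained with DCFDA and fluorescence quantified.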

Assay [5] concerns LNCaP C4-2. The assay is described as follows: Induction of apoptosis in human C4-2 cells assessed as nuclear fragmentation at 2.5 uM after 48 hrs by acridine orange/ethidium bromide staining based inverted fluorescent microscopic method. An outline of the steps:
(§1)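 C4-2 cells were incubated 48 h with compound, alongside untreated controls. They were then stained with acridine orange (live and dead cells) and ethidium bromide (dead cells only). Nuclear morphology was scored for red fragmented nuclei as apoptosis versus necrosis.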

The test system of assay [6] is LNCaP C4-2. As to the kind of experiment: Antimigratory activity against human C4-2 cells at 10 uM after 12 to 48 hrs by wound healing assay. An outline of the steps: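 A scratch was made in a C4-2 monolayer. Cells were incubated further for 12, 24 and 48 h, then fixed and imaged to follow migration into the wound.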
The test system of assay [7] is LNCaP C4-2. As to the kind of experiment: Induction of apoptosis in human C4-2 cells assessed as PARP cleavage at 3.5 uM after 48 hrs by Western blot analysis.
The test system of assay [8] is LNCaP C4-2. As to the kind of experiment: Induction of apoptosis in human C4-2 cells assessed as nuclear fragmentation at 3.5 uM after 48 hrs by acridine orange/ethidium bromide staining based inverted fluorescent microscopic method. An outline of the steps:
as §1

The record followed here is ChEMBL document CHEMBL4229493, “Synthesis and anticancer activity studies of indolylisoxazoline analogues” (Bioorg Med Chem Lett, 2018).

SMILES strings stand for the structures. Calls of active or inactive are those of the source. The calls are words filed in the database; no cut-off is given here.

In the case of `COc1cc(-c2nnc(-c3cn(C)c4ccccc34)[nH]2)cc(OC)c1OC`, 0.8 µM corresponded to half-maximal inhibition with Prostatic carcinoma cell (IC50). That is a sub-micromolar value.

For `c1ccc2c(C3CC(c4ccc5c(c4)OCO5)=NO3)c[nH]c2c1` (stereo not given), the IC50 with LNCaP C4-2 [1] is 15.8 µM; with CWR22R, over 100 µM; in the assay with PC-3 it was over 100 µM; in the assay with BXPC-3, 27 µM; in the assay on MDA-MB-231 it was 26.6 µM; in the assay on HEK293, over 100 µM.

Take `COc1ccc2[nH]cc(C3CC(c4ccncc4)=NO3)c2c1` (stereo not given): the IC50 is over 100 µM with LNCaP C4-2 [1]; 35.5 µM in the assay with CWR22R; over 100 µM in the assay with PC-3; 68.5 µM in the assay with BXPC-3; over 100 µM in the assay with MDA-MB-231; over 100 µM in the assay on HEK293.

`COc1ccc2[nH]cc(C3CC(c4cc(OC)c(OC)c(OC)c4)=NO3)c2c1` (stereo not given): the IC50 was 71.2 µM in the assay on LNCaP C4-2 [1]; 11.3 µM in the assay with CWR22R; 42.6 µM with PC-3; over 100 µM with BXPC-3; 26 µM with MDA-MB-231; 45.4 µM in the assay with HEK293.

`COc1cc(-c2cnc(-c3ccc4c(ccn4C)c3)o2)cc(OC)c1OC` returned an IC50 with NCI-H460 of 0.0062 µM.

On to `COc1cc(C2=NOC(c3c[nH]c4ccccc34)C2)cc(OC)c1OC` (stereo not given), for which the IC50 with LNCaP C4-2 [1] came to 5 µM; in the assay on CWR22R, 4.51 µM; in the assay on PC-3, 15.5 µM; in the assay with BXPC-3, 13.5 µM; in the assay on MDA-MB-231, 11.7 µM; in the assay with HEK293 it was 5 µM.

Regarding `c1ccc2c(C3CC(c4ccncc4)=NO3)c[nH]c2c1` (stereo not given), the IC50 is 12.8 µM in the assay with LNCaP C4-2 [1]; over 100 µM with CWR22R; over 100 µM in the assay with PC-3; 30.5 µM in the assay on BXPC-3; 19.7 µM in the assay on MDA-MB-231; over 100 µM with HEK293.

On to `COc1ccc(C2=NOC(c3c[nH]c4ccccc34)C2)cc1OC` (stereo not given), for which the IC50 with LNCaP C4-2 [1] was 65.5 µM; in the assay with CWR22R, 16.7 µM; with PC-3, 70.1 µM; in the assay with BXPC-3 it was over 100 µM; in the assay with MDA-MB-231 it was over 100 µM; in the assay on HEK293 it was over 100 µM.

Take `COc1cccc2c1C(=O)c1c(O)c3c(c(O)c1C2=O)C[C@@](O)(C(=O)CO)C[C@@H]3O[C@H]1C[C@H](N)[C@H](O)[C@H](C)O1` [DOXORUBICIN]: the 50% inhibitory concentration (IC50) in the assay on LNCaP C4-2 [1] came out at 3.25 µM; in the assay with PC-3, 9.58 µM; in the assay on BXPC-3, 9.12 µM; in the assay on HEK293, 3.9 µM.

As to `COc1ccc2c(C3CC(c4ccncc4)=NO3)cn(Cc3ccc(Cl)cc3)c2c1` (stereo not given), the IC50 was over 100 µM with LNCaP C4-2 [1]; 17.3 µM in the assay with CWR22R; 95.1 µM in the assay with PC-3; over 100 µM with BXPC-3; over 100 µM in the assay on MDA-MB-231; 37.2 µM in the assay on HEK293.

As for `Cc1c(C2CC(c3ccncc3)=NO2)c2ccccc2n1Cc1ccc(Cl)cc1` (stereo not given), the result in the assay with LNCaP C4-2 [2], in the assay on LNCaP C4-2 [3], in the assay with LNCaP C4-2 [5] and with LNCaP C4-2 [6] was Active. For the same molecule, the IC50 in the assay on LNCaP C4-2 [1] was determined as 2.5 µM; with CWR22R it was 8.33 µM; in the assay with PC-3 it was 11.2 µM; with BXPC-3 it was 13.5 µM; in the assay with MDA-MB-231, 6.66 µM; with HEK293, 2.5 µM. The result with LNCaP C4-2 [4] was inactive.

As for `Clc1ccc(Cn2cc(C3CC(c4ccncc4)=NO3)c3ccccc32)cc1` (stereo not given), the IC50 is 11.4 µM with LNCaP C4-2 [1]; 9.6 µM in the assay on CWR22R; 25.7 µM in the assay with PC-3; over 100 µM with BXPC-3; 13.7 µM with MDA-MB-231; 10.2 µM with HEK293.

Turning to `COc1ccc2c(C3CC(c4ccncc4)=NO3)c[nH]c2c1` (stereo not given), the result with LNCaP C4-2 [2], with LNCaP C4-2 [7], in the assay with LNCaP C4-2 [8] and in the assay with LNCaP C4-2 [6] was Active. Further, the IC50 was found to be 3.5 µM in the assay on LNCaP C4-2 [1]; 16.3 µM with CWR22R; 10.5 µM in the assay on PC-3; 9.5 µM in the assay on BXPC-3; 7.38 µM in the assay on MDA-MB-231; 4.16 µM in the assay with HEK293. For the same molecule, in the assay on LNCaP C4-2 [4], the result was inactive.

For the molecule `Fc1ccc2c(C3CC(c4ccncc4)=NO3)c[nH]c2c1` (stereo not given), the IC50 with LNCaP C4-2 [1] turned out to be 8 µM; with CWR22R it was 3.66 µM; in the assay with PC-3, 12.9 µM; in the assay on BXPC-3, 9.5 µM; in the assay with MDA-MB-231, 5 µM; with HEK293 it was 9.5 µM.

Consider `OO`, for which, in the assay on LNCaP C4-2 [4], the result was Active.

On to `Cc1[nH]c2ccccc2c1C1CC(c2ccncc2)=NO1` (stereo not given), for which the IC50 was 45.1 µM in the assay on LNCaP C4-2 [1]; 17.3 µM with CWR22R; 21.2 µM in the assay with PC-3; 95.5 µM in the assay with BXPC-3; 26.6 µM in the assay on MDA-MB-231; over 100 µM with HEK293.

With `COc1ccc2c(c1)c(C1CC(c3ccncc3)=NO1)cn2Cc1ccc(Cl)cc1` (stereo not given), the IC50 in the assay with LNCaP C4-2 [1] is over 100 µM; in the assay with CWR22R, 10.6 µM; with PC-3, 55.2 µM; with BXPC-3 it was over 100 µM; in the assay on MDA-MB-231, 26 µM; in the assay on HEK293 it was 14.2 µM.
